From ChEMBL document CHEMBL1123844, “Synthesis of new antiinflammatory steroidal 20-carboxamides: (20R)- and (20S)-21-(N-substituted amino)-11 beta,17,20-trihydroxy-3,21-dioxo-1,4- pregnadiene” (J Med Chem, 1987)

Tests used:
[1] = Octanol- water partition coefficient was determined.
Rattus norvegicus [2] = species: Rattus norvegicus; assay: Compound was evaluated for antiinflammatory activity in granuloma bioassay and measured as body weight gain; assay type: functional
Summary of the method: (§1)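 Male Sprague–Dawley rats (100–200 g), acclimated 1 week under controlled lighting. Each rat got one cotton pellet (35 ± 1 mg) loaded with 2 mg steroid in acetone and one vehicle pellet; controls got two vehicle pellets. Rats were killed 7 days later. Readouts: thymus and adrenal weights, initial/final body weight, plasma corticosterone by 3H radioimmunoassay of cardiac blood. Mean ± SEM, n=6, Student's t test.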

Rattus norvegicus [3] = assay: Tested for topical antiinflammatory activity in the croton oil ear edema assay; assay type: functional; design: concentration or dose not given beside the values
Summary of the method: (§2)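 Male Sprague–Dawley rats (100–200 g), acclimated 1 week. Baseline ear thickness was measured. Steroid at 0.75 mg/ear went to both ears, then 30 min later 50 μL 5% croton oil in acetone. Thickness was remeasured at 5 h. Mean change ± SEM, n=5; % inhibition vs vehicle controls, Student's t test.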

Rattus norvegicus [4] = species: Rattus norvegicus; assay: Tested for inhibition of formation of granulation tissue around the cotton pellet treated with steroid; assay type: functional; design: concentration or dose not given beside the values
Summary of the method: (§3)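 Male Sprague–Dawley rats (100–200 g). Before implantation, the right cotton pellet (35 ± 1 mg) received 2 mg steroid in acetone and the left pellet vehicle only; controls had two vehicle pellets. After 7 days, pellets with granulation tissue were dried at 60 °C for 48 h and weighed. Net dry weight, mean ± SEM, n=6; % inhibition vs vehicle group.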

Rattus norvegicus [5] = species: Rattus norvegicus; assay: Tested for inhibition of formation of granulation tissue around the cotton pellet untreated with steroid; assay type: functional; design: concentration or dose not given beside the values; summary of the method: as §3
Rattus norvegicus [6] = species: Rattus norvegicus; assay: Compound was evaluated for antiinflammatory activity in granuloma bioassay and measured as plasma corticosterone weight; assay type: functional, organism-based; summary of the method: as §1
Rattus norvegicus [7] = species: Rattus norvegicus; assay: Tested for inhibition of formation of granulation tissue around the cotton pellet treated with steroid and expressed as net dry weight; assay type: functional; summary of the method: as §3
Rattus norvegicus [8] = species: Rattus norvegicus; assay: Tested for inhibition of formation of granulation tissue around the cotton pellet untreated with steroid and expressed as net dry weight; assay type: functional; summary of the method: as §3
Rattus norvegicus [9] = assay: Tested for topical antiinflammatory activity in the croton oil ear edema assay and was expressed as mean change in ear thickness of rats; assay type: functional; summary of the method: as §2
Rattus norvegicus [10] = species: Rattus norvegicus; assay: Evaluated for antiinflammatory activity in granuloma bioassay and expressed as relative adrenal weight; assay type: functional; summary of the method: as §1
Rattus norvegicus [11] = species: Rattus norvegicus; assay: Evaluated for antiinflammatory activity in granuloma bioassay and expressed as relative thymus weight; assay type: functional; summary of the method: as §1

| Compound | Partition coefficient [1] | Body weight gain (Rattus norvegicus [2]) [g] | Inhibition (Rattus norvegicus [3]) [%] | Inhibition (Rattus norvegicus [4]) [%] | Inhibition (Rattus norvegicus [5]) [%] | Plasma corticosterone (Rattus norvegicus [6]) [ng/mL] | Net dry weight (Rattus norvegicus [7]) [mg] | Net dry weight (Rattus norvegicus [8]) [mg] | Mean change (Rattus norvegicus [9]) [mm] | Relative adrenal weight (Rattus norvegicus [10]) [mg 100g-1] | Relative thymus weight (Rattus norvegicus [11]) [mg 100g-1] |
| --- | --- | --- | --- | --- | --- | --- | --- | --- | --- | --- | --- |
| CCCNC(=O)[C@@H](O)[C@@]1(O)CC[C@H]2[C@@H]3CCC4=CC(=O)C=C[C@]4(C)[C@H]3[C@@H](O)C[C@@]21C | 16.3 | 56.7 | 23.6 | 57.1 | 39.1 | 164 | 33.4 | 48.3 | 0.353 | 14 | 161.7 |
| CNC(=O)[C@@H](O)[C@@]1(O)CC[C@H]2[C@@H]3CCC4=CC(=O)C=C[C@]4(C)[C@H]3[C@@H](O)C[C@@]21C | 8.6 | 55 | 24.5 | 21.1 | -4.5 | 291 | 61.6 | 82.8 | 0.349 | 16.7 | 247 |
| CCNC(=O)[C@H](O)[C@@]1(O)CC[C@H]2[C@@H]3CCC4=CC(=O)C=C[C@]4(C)[C@H]3[C@@H](O)C[C@@]21C | – | 45.7 | 34.6 | 53.3 | 26.7 | 280 | 36.4 | 58.1 | 0.302 | – | – |
| CNC(=O)[C@H](O)[C@@]1(O)CC[C@H]2[C@@H]3CCC4=CC(=O)C=C[C@]4(C)[C@H]3[C@@H](O)C[C@@]21C | 10 | 46 | 33.5 | 75.5 | 48.6 | 321 | 18.9 | 40.8 | 0.307 | 14 | 116.4 |
| CCNC(=O)[C@@H](O)[C@@]1(O)CC[C@H]2[C@@H]3CCC4=CC(=O)C=C[C@]4(C)[C@H]3[C@@H](O)C[C@@]21C | – | 54.7 | 33.8 | 23.1 | -4.9 | 288 | 59.9 | 83.1 | 0.305 | – | – |

Now from value to molecule, other results behind:

| Partition coefficient [1] | Compound | Body weight gain (Rattus norvegicus [2]) [g] | Inhibition (Rattus norvegicus [3]) [%] | Inhibition (Rattus norvegicus [4]) [%] | Inhibition (Rattus norvegicus [5]) [%] | Plasma corticosterone (Rattus norvegicus [6]) [ng/mL] | Net dry weight (Rattus norvegicus [7]) [mg] | Net dry weight (Rattus norvegicus [8]) [mg] | Mean change (Rattus norvegicus [9]) [mm] | Relative adrenal weight (Rattus norvegicus [10]) [mg 100g-1] | Relative thymus weight (Rattus norvegicus [11]) [mg 100g-1] |
| --- | --- | --- | --- | --- | --- | --- | --- | --- | --- | --- | --- |
| 32.5 | C[C@]12C=CC(=O)C=C1CC[C@@H]1[C@@H]2[C@@H](O)C[C@@]2(C)[C@H]1CC[C@]2(O)[C@@H](O)C(=O)NCc1ccccc1 | 42 | 42.6 | 69.3 | 38.9 | 101 | 24 | 48.4 | 0.265 | 12.4 | 167.1 |
| 26.7 | CCCNC(=O)[C@H](O)[C@@]1(O)CC[C@H]2[C@@H]3CCC4=CC(=O)C=C[C@]4(C)[C@H]3[C@@H](O)C[C@@]21C | 30.2 | 31.9 | 69.3 | 41.2 | 236 | 23.9 | 46.6 | 0.311 | 13.1 | 88.5 |
| 30 | C[C@]12C=CC(=O)C=C1CC[C@@H]1[C@@H]2[C@@H](O)C[C@@]2(C)[C@H]1CC[C@]2(O)[C@H](O)C(=O)NCc1ccccc1 | 55.7 | 21.9 | 20.9 | 5.2 | 298 | 61.6 | 75.2 | 0.361 | 11.8 | 264.2 |
| 30 | C[C@]12C=CC(=O)C=C1CC[C@@H]1[C@@H]2[C@@H](O)C[C@@]2(C)[C@H]1CC[C@]2(O)C(=O)CO [PREDNISOLONE] | 55 | 68.6 | 60.6 | 26.6 | 130 | 30.7 | 58.2 | 0.145 | 12.1 | 110.2 |
